Results collected from several papers.
Protocols differ between the studies behind these lines.

| Structure (SMILES) | target or system | assay | setting | endpoint | result |
| --- | --- | --- | --- | --- | --- |
| CC(=NNC(=O)c1ccccc1O)c1ccc(Nc2nnc(-c3ccc(Cl)cc3)c3ccccc23)cc1 | MCF7 | cell growth or viability, MTT | 5 µM | cell death | 66.2% |
| Cc1c(C)c2c(c(C)c1O)CCC(C)(C(=O)O)O2 (stereo not shown) | – | DPPH scavenging | – | IC50 | 70.2 µM |
| S=C(Nc1ccccc1)Nc1ccc(Oc2nnc(-c3ccc(Cl)cc3)c3ccccc23)cc1 | MCF7 | cell growth or viability, MTT | 0.312 µM, 24 h | viability | 100% |
| Brc1cccc(/C=N/N=C/c2cccc(Br)c2)c1 | – | DPPH scavenging | – | IC50 | 2400 µM |
| CC(=NNC(=O)c1ccccc1)c1ccc(Nc2nnc(-c3ccc(Cl)cc3)c3ccccc23)cc1 | MCF7 | cell growth or viability, MTT | 2.5 µM | cell death | 86.3% |
| CCOC(=O)c1nn(-c2cccc(Cl)c2)/c(=N/N=C(\C)c2ccc(NC(=O)c3ccccc3)cc2)s1 | MCF7 | cell growth or viability, MTT | 0.156 µM | viability | 59.2% |
| O=C1O[C@H]([C@@H](O)CO)C(O)=C1O | – | DPPH scavenging, absorbance | 30 min | IC50 | 12.4 µM |
| FC(F)(F)c1ccccc1/C=N/N=C/c1ccccc1C(F)(F)F | – | DPPH scavenging | – | IC50 | 1680 µM |
| O=C(Nc1ccccc1)Nc1ccc(Oc2nnc(-c3ccc(Cl)cc3)c3ccccc23)cc1 | MCF7 | cell growth or viability, MTT | 78 nM, 24 h | viability | 96.4% |
| CCOC(=O)c1nn(-c2cccc(Cl)c2)/c(=N/N=C(\C)c2ccc(NC(=O)c3ccc(Cl)cc3)cc2)s1 | MCF7 | cell growth or viability, MTT | 0.625 µM | viability | 3.92% |
| CC(=NNC(=O)c1ccccc1Br)c1ccc(Nc2nnc(-c3ccc(Cl)cc3)c3ccccc23)cc1 | MCF7 | cell growth or viability, MTT | 0.625 µM, 24 h | viability | 75.9% |
| CC(=O)c1nn(-c2ccccc2Cl)/c(=N/N=C(\C)c2ccc(NC(=O)c3ccccc3)cc2)s1 | MCF7 | cell growth or viability, MTT | 0.625 µM | viability | 6.6% |
| Nc1ccc(/C=N/N=C/c2ccc(N)cc2)cc1 | – | DPPH scavenging | – | IC50 | > 3000 µM |
| COc1ccc(COC[C@@](O)(CNCc2ccc(F)cc2)[C@@H]2CC[C@@H](C)C[C@H]2OCc2ccc(OC)cc2)cc1 | MCF7 | cell growth or viability, MTT | 30 µM, 72 h | inhibition | 101% |
| COc1cc(/C=N/N=C/c2cc(OC)c(OC)c(OC)c2)cc(OC)c1OC | – | DPPH scavenging | – | IC50 | 2390 µM |
| CCN(CC)c1ccc(/C=N/c2ccc(F)cc2)c(O)c1 | – | DPPH scavenging | – | IC50 | 30.1 µM |
| CC(=O)c1nn(-c2ccc(C)cc2)/c(=N/N=C(\C)c2ccc(NC(=O)c3ccccc3)cc2)s1 | MCF7 | cell growth or viability, MTT | 0.156 µM | viability | 9.14% |
| CCN(CC)c1ccc(/C=N/c2ccc(F)c(Cl)c2)c(O)c1 | – | DPPH scavenging | – | IC50 | 47.6 µM |
| COc1cccc(/C=N/N=C/c2cccc(OC)c2)c1 | – | DPPH scavenging | – | IC50 | 755 µM |
